Measured values as given in ChEMBL document CHEMBL2375226, “Bivalent angiotensin II suppresses oxidative stress-induced hyper-responsiveness of angiotensin II receptor type I” (Eur J Med Chem, 2013).
Active and inactive are the calls of the source. The calls are words filed in the database; no cut-off is given here.

How the values were obtained:
HEK293 [1] = experiment: Stimulation of EGFP-tagged rat AT1 receptor expressed in HEK cells assessed as change in cluster density value at 2.5 nM under non-oxidative condition by image correlation spectroscopic analysis relative to control; type: cell-based
Summary of the method: (§1)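 HEK cells expressing EGFP-tagged AT₁R were plated at 1.5 × 10⁵ cells per glass-bottom dish. Where stated, cells were pre-treated with H₂O₂ for 3 h. Cell surfaces were imaged before and after 5 nM monovalent Ang II (or a 5 nM total 1:1 mixture) or 2.5 nM bivalent peptide. Imaging used a 488 nm laser and a 60× oil objective. Image correlation spectroscopy gave mean fluorescence intensity, cluster density and degree of aggregation versus unstimulated baseline.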

HEK293 [2] = experiment: Stimulation of EGFP-tagged rat AT1 receptor expressed in HEK cells assessed as increase in intracellular calcium level at 5 nM after 3 mins under H2O2-induced oxidative stress condition by fluorimetric assay
HEK293 [3] = experiment: Stimulation of EGFP-tagged rat AT1 receptor expressed in HEK cells assessed as increase in degree of aggregation at 2.5 nM under H2O2-induced oxidative stress condition by image correlation spectroscopic analysis; type: cell-based; summary of the method: as §1
HEK293 [4] = experiment: Stimulation of EGFP-tagged rat AT1 receptor expressed in HEK cells assessed as increase in degree of aggregation at 2.5 nM under non-oxidative condition by image correlation spectroscopic analysis; type: cell-based; summary of the method: as §1
HEK293 [5] = experiment: Stimulation of EGFP-tagged rat AT1 receptor expressed in HEK cells assessed as decrease in cluster density value at 2.5 nM under H2O2-induced oxidative stress condition by image correlation spectroscopic analysis; type: cell-based; summary of the method: as §1
HEK293 [6] = experiment: Stimulation of EGFP-tagged rat AT1 receptor expressed in HEK cells assessed as increase in mean fluorescence intensity at 5 nM under non-oxidative condition by image correlation spectroscopic analysis relative to control; type: cell-based; summary of the method: as §1
HEK293 [7] = experiment: Stimulation of EGFP-tagged rat AT1 receptor expressed in HEK cells assessed as increase in degree of aggregation at 5 nM under non-oxidative condition by image correlation spectroscopic analysis; type: cell-based; summary of the method: as §1
HEK293 [8] = experiment: Stimulation of EGFP-tagged rat AT1 receptor expressed in HEK cells assessed as increase in degree of aggregation at 5 nM under H2O2-induced oxidative stress condition by image correlation spectroscopic analysis; type: cell-based; summary of the method: as §1
HEK293 [9] = experiment: Stimulation of EGFP-tagged rat AT1 receptor expressed in HEK cells assessed as increase in cluster density value at 5 nM under non-oxidative condition by image correlation spectroscopic analysis relative to control; type: cell-based; summary of the method: as §1
HEK293 [10] = experiment: Stimulation of EGFP-tagged rat AT1 receptor expressed in HEK cells assessed as increase in intracellular calcium level at 5 nM after 3 mins under H2O2-induced oxidative stress condition by fluorimetric assay; type: cell-based
Summary of the method: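 Before the Indo1-AM [Ca²⁺]i assay, AT₁R-HEK cells were exposed to H₂O₂ for 3 h to impose oxidative stress. They were then stimulated with 5 nM peptide, based on Ang II equivalents. Ratiometric emission at 405/490 nm (ex 338 nm) was monitored for 3 min after ligand addition. Ca²⁺ was derived by Kd-based calibration against EGTA and ionomycin ratios.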

HEK293 [11] = experiment: Stimulation of EGFP-tagged rat AT1 receptor expressed in HEK cells assessed as increase in mean fluorescence intensity at 5 nM under H2O2-induced oxidative stress condition by image correlation spectroscopic analysis relative to control; type: cell-based; summary of the method: as §1
HEK293 [12] = experiment: Stimulation of EGFP-tagged rat AT1 receptor expressed in HEK cells assessed as increase in cluster density value at 5 nM under H2O2-induced oxidative stress condition by image correlation spectroscopic analysis; type: cell-based; summary of the method: as §1
HEK293 [13] = experiment: Stimulation of EGFP-tagged rat AT1 receptor expressed in HEK cells assessed as increase in intracellular calcium level at 10 nM after 3 mins by fluorimetric assay

## CC[C@H](C)[C@H](NC(=O)[C@H](Cc1ccc(O)cc1)NC(=O)[C@@H](NC(=O)[C@H](CCCNC(=N)N)NC(=O)[C@H](CC(=O)O)NC(=O)CCCCCNc1c(N[C@@H](CC(=O)O)C(=O)N[C@@H](CCCNC(=N)N)C(=O)N[C@H](C(=O)N[C@@H](Cc2ccc(O)cc2)C(=O)N[C@H](C(=O)N[C@@H](Cc2cnc[nH]2)C(=O)N2CCC[C@H]2C(=O)N[C@@H](Cc2ccccc2)C(=O)O)[C@@H](C)CC)C(C)C)c(=O)c1=O)C(C)C)C(=O)N[C@@H](Cc1cnc[nH]1)C(=O)N1CCC[C@H]1C(=O)N[C@@H](Cc1ccccc1)C(=O)O
HEK293 [1]
  Activity: inactive
HEK293 [2]
  Activity: Active
HEK293 [3]
  Activity: Active
HEK293 [4]
  Activity: Active
HEK293 [5]
  Activity: inactive

## CC[C@H](C)[C@H](NC(=O)[C@H](Cc1ccc(O)cc1)NC(=O)[C@@H](NC(=O)[C@H](CCCNC(=N)N)NC(=O)[C@@H](N)CC(=O)O)C(C)C)C(=O)N[C@@H](Cc1cnc[nH]1)C(=O)N1CCC[C@H]1C(=O)N[C@@H](Cc1ccccc1)C(=O)O
HEK293 [6]
  Activity: Active
HEK293 [7]
  Activity: inactive
HEK293 [8]
  Activity: Active
HEK293 [9]
  Activity: Active
HEK293 [10]
  Activity: Active
HEK293 [11]
  Activity: Active
HEK293 [12]
  Activity: Active

## CC[C@H](C)[C@H](NC(=O)[C@H](Cc1ccc(O)cc1)NC(=O)[C@@H](NC(=O)[C@H](CCCNC(=N)N)NC(=O)[C@H](CC(=O)O)NC(=O)CCCCCNc1c(OC)c(=O)c1=O)C(C)C)C(=O)N[C@@H](Cc1cnc[nH]1)C(=O)N1CCC[C@H]1C(=O)N[C@@H](Cc1ccccc1)C(=O)O
HEK293 [13]
  Activity: Active
